Experimental data collected from several papers.
Protocols differ between the studies behind these lines. Converted amounts (≈) assume the structure as drawn.

SMILES | test | system | setting | quantity | result
CC[C@H](C)[C@H](NC(=O)[C@H](Cc1ccccc1)NC(=O)[C@H](Cc1ccc(O)cc1)NC(=O)[C@@H](CCCCN)NC(=O)[C@@H](N)Cc1ccc(O)cc1)C(=O)N1CCC[C@H]1C(=O)N[C@@H](CC(C)C)C(=O)NCC(=O)N[C@H](CCCCN)C(=O)NCC(=O)N[C@@H](CCC(=O)O)C(=O)N[C@H](C(=O)N[C@@H](CC(N)=O)C(=O)N[C@@H](CC(C)C)[C@@H](O)CC(=O)N[C@H](C(=O)N[C@@H](C)C(=O)N[C@@H](CCC(=O)O)C(=O)N1CCC[C@@H]1C(=O)N[C@@H](CCCCNC(=O)CCC(=O)O[C@H]1CC[C@@]2(C)C(=CC[C@H]3[C@@H]4CC[C@H]([C@H](C)CCCC(C)C)[C@@]4(C)CC[C@@H]32)C1)C(N)=O)C(C)C)C(C)C |  | aqueous buffer | pH 6.5 | thermodynamic solubility | < 1 µg/mL
COc1cccc2c(NCc3ccccc3)nc(-n3c(=O)oc4ccccc43)nc12 |  | aqueous buffer | pH 6.2 | solubility | < 0.01 µg/mL
CCCn1nc(C(=O)N2CCCCC2)c2c1CCC(N(C)Cc1ccc(F)cc1)C2 (centres unmarked) |  | PBS | 16 h, pH 7.4 | thermodynamic solubility | 2400 µM
Brc1cccc(Nc2nc(NCc3ccccc3)c3ccccc3n2)c1 |  | aqueous buffer | pH 7.4 | solubility | < 0.01 µg/mL
CC(=O)N[C@@H](CCCNC(=N)N)C(=O)N[C@H]1CSSC[C@@H](C(=O)N[C@H](C(N)=O)[C@@H](C)O)NC(=O)[C@H](CCCNC(=N)N)NC(=O)[C@H](Cc2c[nH]cn2)NC(=O)[C@H](C)NC(=O)CNC(=O)[C@H](Cc2c[nH]c3ccccc23)NC(=O)[C@H](CC(=O)O)NC(=O)[C@H](CCC(N)=O)NC(=O)[C@H](Cc2cn(C)c3ccccc23)NC(=O)[C@H](C(C)C)NC1=O | absorbance | water |  | thermodynamic solubility | > 1000 µM
CC(=O)Oc1ccccc1C(=O)O |  | aqueous buffer | 72 h, pH 6.8, 37 °C | thermodynamic solubility | 158000 µg/mL
CC(=O)Nc1cc(Nc2cc(NC3CC3)n3ncc(C#N)c3n2)ccc1N(C)[C@H]1CCOC1 | shake flask | PBS | 24 h, pH 7.4, 22 °C | kinetic solubility | 21 µg/mL (≈ 47 µM)
Brc1ccccc1CNc1nc(NCc2ccccc2)c2ccccc2n1 |  | aqueous buffer | pH 6.2 | solubility | 0.24 µg/mL (≈ 0.572 µM)
CC[C@H](C)[C@H](NC(=O)[C@@H](CCCCN)NC(=O)[C@H](Cc1ccc(O)cc1)NC(=O)[C@@H]1CCCN1C(=O)[C@@H](N)Cc1ccc(O)cc1)C(=O)N1CCC[C@H]1C(=O)N[C@@H](CC(C)C)C(=O)NCC(=O)N[C@H](CCCCN)C(=O)NCC(=O)N[C@@H](CCC(=O)O)C(=O)N[C@H](C(=O)N[C@@H](CC(N)=O)C(=O)N[C@@H](CC(C)C)[C@@H](O)CC(=O)N[C@H](C(=O)N[C@@H](C)C(=O)N[C@@H](CCC(=O)O)C(=O)N1CCC[C@@H]1C(=O)N[C@@H](CCCCNC(=O)CCC(=O)O[C@H]1CC[C@@]2(C)C(=CC[C@H]3[C@@H]4CC[C@H]([C@H](C)CCCC(C)C)[C@@]4(C)CC[C@@H]32)C1)C(N)=O)C(C)C)C(C)C |  | aqueous buffer | pH 6.5 | thermodynamic solubility | > 2440 µg/mL
COc1ccc(C2CC(=O)c3c(O)cc(O)cc3O2)cc1O (centres unmarked) | shake flask | aqueous buffer | 24 h, pH 5, 25 °C | thermodynamic solubility | 9.33 µg/mL
CC[C@H](C)[C@H](NC(=O)[C@H](Cc1ccccc1)NC(=O)[C@H](Cc1ccc(O)cc1)NC(=O)[C@@H]1CCCN1C(=O)[C@H](N)CCCCN)C(=O)N1CCC[C@H]1C(=O)N[C@@H](CC(C)C)C(=O)NCC(=O)N[C@H](CCCCN)C(=O)NCC(=O)N[C@@H](CCC(=O)O)C(=O)N[C@H](C(=O)N[C@@H](CC(N)=O)C(=O)N[C@@H](CC(C)C)[C@@H](O)CC(=O)N[C@H](C(=O)N[C@@H](C)C(=O)N[C@@H](CCC(=O)O)C(=O)N1CCC[C@@H]1C(=O)N[C@@H](CCCCNC(=O)CCC(=O)O[C@H]1CC[C@@]2(C)C(=CC[C@H]3[C@@H]4CC[C@H]([C@H](C)CCCC(C)C)[C@@]4(C)CC[C@@H]32)C1)C(N)=O)C(C)C)C(C)C |  | aqueous buffer | pH 6.5 | thermodynamic solubility | 951 µg/mL
CC(=O)N[C@@H](CCCNC(=N)N)C(=O)N[C@H]1CSSC[C@@H](C(=O)N[C@H](C(N)=O)[C@@H](C)O)NC(=O)[C@H](CCCNC(=N)N)NC(=O)[C@H](Cc2c[nH]cn2)NC(=O)[C@H](C)NC(=O)CNC(=O)[C@H](Cc2c[nH]c3ccccc23)NC(=O)[C@H](CC(=O)O)NC(=O)[C@H](CCC(N)=O)NC(=O)[C@H](Cc2c[nH]c3ccccc23)NC(=O)[C@H](C(C)C)NC1=O | absorbance | water |  | thermodynamic solubility | > 1000 µM
Brc1cccc2c(NCc3ccccc3)nc(NCc3ccccc3)nc12 |  | aqueous buffer | pH 5 | solubility | 0.42 µg/mL (≈ 1 µM)
CC[C@H](C)[C@H](NC(=O)[C@H](Cc1ccccc1)NC(=O)[C@@H](CCCCN)NC(=O)[C@@H]1CCCN1C(=O)[C@@H](N)Cc1ccc(O)cc1)C(=O)N1CCC[C@H]1C(=O)N[C@@H](CC(C)C)C(=O)NCC(=O)N[C@H](CCCCN)C(=O)NCC(=O)N[C@@H](CCC(=O)O)C(=O)N[C@H](C(=O)N[C@@H](CC(N)=O)C(=O)N[C@@H](CC(C)C)[C@@H](O)CC(=O)N[C@H](C(=O)N[C@@H](C)C(=O)N[C@@H](CCC(=O)O)C(=O)N1CCC[C@@H]1C(=O)N[C@@H](CCCCNC(=O)CCC(=O)O[C@H]1CC[C@@]2(C)C(=CC[C@H]3[C@@H]4CC[C@H]([C@H](C)CCCC(C)C)[C@@]4(C)CC[C@@H]32)C1)C(N)=O)C(C)C)C(C)C |  | aqueous buffer | pH 6.5 | thermodynamic solubility | > 3000 µg/mL
